Source: ChEMBL document CHEMBL3877250, “Design, synthesis, and biological evaluation of (2E)-(2-oxo-1, 2-dihydro-3H-indol-3-ylidene)acetate derivatives as anti-proliferative agents through ROS-induced cell apoptosis” (Eur J Med Chem, 2016)

What was measured:
[1] = Cytotoxicity against human HL60 cells after 72 hrs by CCK-8 assay; format: functional, cell-based; conditions: HL-60, 72 h
In short: (§1)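 Cells kept in RPMI 1640 with 10% heat-inactivated fetal calf serum and 1% streptomycin/penicillin at 37 °C, 5% CO2. After compound exposure, CCK-8 was added and cells were incubated 4 h at 37 °C, then absorbance was read at 450 nm. Viability is relative to untreated cells (100%). IC50 comes from nonlinear regression, mean of three separate determinations. Single-concentration screen at 20 µM.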

[2] = Cytotoxicity against human SW480 cells assessed as growth inhibition at 20 uM after 72 hrs by CCK-8 assay; format: functional; conditions: SW480, 72 h, read-out: GI; in short: as §1
[3] = Cytotoxicity against human L02 cells assessed as growth inhibition at 20 uM after 72 hrs by CCK-8 assay; format: toxicity, cell-based; conditions: read-out: GI; in short: as §1
[4] = Cytotoxicity against human SK-BR-3 cells after 72 hrs by CCK-8 assay; format: functional, cell-based; conditions: SK-BR-3, 72 h; in short: as §1
[5] = Cytotoxicity against human L02 cells; format: toxicity, cell-based
[6] = Cytotoxicity against human HCT116 cells after 72 hrs by CCK-8 assay; format: functional, cell-based; conditions: HCT-116, 72 h; in short: as §1
[7] = Cytotoxicity against human Saos2 cells assessed as growth inhibition at 20 uM after 72 hrs by CCK-8 assay; format: functional; conditions: SAOS-2, 72 h, read-out: GI; in short: as §1
[8] = Cytotoxicity against human HCT116 cells assessed as growth inhibition at 20 uM after 72 hrs by CCK-8 assay; format: functional; conditions: HCT-116, 72 h, read-out: GI; in short: as §1
[9] = Cytotoxicity against human SW480 cells after 72 hrs by CCK-8 assay; format: functional, cell-based; conditions: SW480, 72 h; in short: as §1
[10] = Cytotoxicity against human MDA-MB-231 cells after 72 hrs by CCK-8 assay; format: functional, cell-based; conditions: MDA-MB-231, 72 h; in short: as §1
[11] = Cytotoxicity against human Saos2 cells after 72 hrs by CCK-8 assay; format: functional, cell-based; conditions: SAOS-2, 72 h; in short: as §1
[12] = Cytotoxicity against human L02 cells after 72 hrs by CCK-8 assay; format: toxicity, cell-based; in short: as §1
[13] = Cytotoxicity against human HepG2 cells after 72 hrs by CCK-8 assay; format: functional, cell-based; conditions: HepG2, 72 h; in short: as §1
[14] = Cytotoxicity against human MDA-MB-231 cells assessed as growth inhibition at 20 uM after 72 hrs by CCK-8 assay; format: functional; conditions: MDA-MB-231, 72 h, read-out: GI; in short: as §1
[15] = Cytotoxicity against human OVCAR3 cells after 72 hrs by CCK-8 assay; format: functional, cell-based; conditions: OVCAR-3, 72 h; in short: as §1
[16] = Cytotoxicity against human SK-BR-3 cells assessed as growth inhibition at 20 uM after 72 hrs by CCK-8 assay; format: functional; conditions: SK-BR-3, 72 h, read-out: GI; in short: as §1
[17] = Antitumor activity against human HepG2 cells assessed as growth inhibition at 20 uM after 72 hrs by CCK-8 assay; format: functional; conditions: HepG2, 72 h, read-out: GI; in short: as §1
[18] = Cytotoxicity against human OVCAR3 cells assessed as growth inhibition at 20 uM after 72 hrs by CCK-8 assay; format: functional; conditions: OVCAR-3, 72 h, read-out: GI; in short: as §1
[19] = Cytotoxicity against human HL60 cells assessed as growth inhibition at 20 uM after 72 hrs by CCK-8 assay; format: functional; conditions: HL-60, 72 h, read-out: GI; in short: as §1

## CC(C)(C)OC(=O)/C=C1/C(=O)Nc2ccc(Cl)cc21
[1]
  IC50: 3.16 µM
[2]
  inhibition of growth at 20 µM: 78.5%
[3]
  inhibition at 72 h, 20 µM: 63.3%
[4]
  IC50: 6.48 µM
[5]
  IC50: 6.18 µM
[6]
  IC50: 5.5 µM
[7]
  inhibition of growth at 20 µM: 82.3%
[8]
  inhibition of growth at 20 µM: 89.7%
[9]
  IC50: 5.49 µM
[10]
  IC50: 3.11 µM
[11]
  IC50: 6.51 µM
[12]
  IC50 at 72 h: 4.72 µM
[13]
  IC50: 8.99 µM
[14]
  inhibition of growth at 20 µM: 87.6%
[15]
  IC50: 19 µM
[16]
  inhibition of growth at 20 µM: 87.6%
[17]
  inhibition of growth at 20 µM: 87.1%
[18]
  inhibition of growth at 20 µM: 59.4%
[19]
  inhibition of growth at 20 µM: 94.9%
